Experimental data taken from PubChem BioAssay AID624307 (The Scripps Research Institute Molecular Screening Center, 2012).
Active and inactive are the calls of the source.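 How the source made its calls: active means relative luminescence ratio of 1.25 or more at any tested dose; inactive means ratio below 1.25 at every tested dose.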

Experiment: StAR promoter luciferase reporter activators, dose response, counter-screen for DAX1 inhibitor project, cell-based, luminescence, HEK293, powder samples, assay provider (AID 624307)
Conditions: HEK293 StAR promoter luciferase reporter (DAX-1/SF-1); series mostly up to 100 µM; relative luminescence ratio, normalised: at the top concentration
In short: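 Material: HEK293 transfectants with DAX-1, SF-1 and StAR-luciferase reporter / Compound dosing: 100 µM single dose plus three-point 1:2 series from 50 µM / Technique: luciferase luminescence from StAR promoter reporter / Read-out: luminescence relative to DMSO / Replication: triplicate per concentration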

Row | SMILES | relative luminescence ratio, normalised
1 | COc1ccc(OC)c(C(C)NC(=O)c2ccc(C)cc2)c1 (stereo not given) | 0.09 (inactive)
2 | O=C(Nc1ccc2c(c1)OCO2)c1ccc(C2SCC(=O)N2Cc2ccco2)cc1 (stereo not given) | 0.34 (inactive)
3 | COc1ccc(OC)c(C(C)NC(=O)c2cccc(C)c2)c1 (stereo not given) | 0.1 (inactive)
4 | COc1ccc(OC)c(C(C)NC(=O)c2cccc(F)c2)c1 (stereo not given) | 0.1 (inactive)
5 | COc1cccc(C(=O)Nc2ccc3c(c2)OCCO3)c1 | 0.05 (inactive)
6 | O=C(Nc1ccc2c(c1)OCO2)c1ccc2ccccc2c1 | 0.08 (inactive)
7 | COc1ccc(OC)c(C(C)NC(=O)c2ccc(Cl)cc2)c1 (stereo not given) | 0.07 (inactive)
8 | COc1ccc(OC)c(C(C)NC(=O)c2ccccc2)c1 (stereo not given) | 0.1 (inactive)
9 | O=C(Nc1ccc2c(c1)OCO2)c1ccc(C2SCC(=O)N2Cc2ccccc2)cc1 (stereo not given) | 0.02 (inactive)
10 | Cn1c(=O)n(C)c2cc(C(=O)Nc3ccc4c(c3)OCCO4)ccc21 | 0.15 (inactive)
11 | COc1ccc(OC)c(C(C)NC(=O)c2ccccc2C)c1 (stereo not given) | 0.11 (inactive)
12 | CN(C)c1cccc(C(=O)Nc2ccc3c(c2)OCCO3)c1 | 0.07 (inactive)
13 | Cc1cc(C(=O)Nc2ccc3c(c2)OCO3)cs1 | 0.14 (inactive)
14 | O=C(Cc1cccs1)Nc1ccc2c(c1)OCO2 | 0.35 (inactive)
15 | COc1ccc(OC)c(C(C)NC(=O)c2cccc3ccccc23)c1 (stereo not given) | 0.01 (inactive)
16 | COc1ccc(OC)c(C(C)NC(=O)c2ccc(F)cc2)c1 (stereo not given) | 0.06 (inactive)
17 | COc1ccc(OC)c(C(C)NC(=O)c2ccccc2F)c1 (stereo not given) | 0.07 (inactive)
18 | COc1ccc(OC)c(C(C)NC(=O)c2ccccc2Cl)c1 (stereo not given) | 0.08 (inactive)
19 | Cc1occc1C(=O)Nc1ccc2c(c1)OCO2 | 0.07 (inactive)
20 | COc1cccc(C(=O)NC(C)c2cc(OC)ccc2OC)c1 (stereo not given) | 0.04 (inactive)
